Results from ChEMBL document CHEMBL1141721, “Structure-toxicity relationship of aminoglycosides: correlation of 2'-amine basicity with acute toxicity in pseudo-disaccharide scaffolds” (Bioorg Med Chem, 2008).
Converted amounts (≈) assume the structure as drawn.

Assays:
Escherichia coli [1] = test: Antimicrobial activity against Escherichia coli R477-100 by double-microdilution method; format: functional
[2] = Toxicity in iv dosed ICR mouse assessed as effect on mortality after 4 days; format: organism-based; conditions: in vivo
Pseudomonas aeruginosa [3] = test: Activity of Pseudomonas aeruginosa APH(3')-2b assessed as rate of NADH absorbance decrease by pyruvate kinase/lactate dehydrogenase coupled assay
How it was run: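 Recombinant APH(3')-IIb purified on a neomycin B affinity column. Substrate neamine 1–100 μM, inhibitor 0–1000 μM. Preincubation 5 min at 37 °C, then started with enzyme. NADH loss read at 340 nm; Ki by nonlinear regression.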

Pseudomonas aeruginosa [4] = test: Antimicrobial activity against Pseudomonas aeruginosa 590 isolate by double-microdilution method; format: functional
How it was run: (§1)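 Double-microdilution method following NCCLS, starting at 384 µg/mL of compound with doubling dilutions. Run in triplicate (a table footnote says duplicates), with analogous results in three separate experiments.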

[5] = system: Staphylococcus epidermidis; test: Antimicrobial activity against Staphylococcus epidermidis ATCC 12228 by double-microdilution method; format: functional; how it was run: as §1
Bacillus subtilis = test: Antimicrobial activity against Bacillus subtilis by double-microdilution method; format: functional; how it was run: as §1
[6] = Inhibition of Pseudomonas aeruginosa APH(3')-2b assessed as rate of NADH absorbance decrease by pyruvate kinase/lactate dehydrogenase coupled assay
How it was run: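 Purified recombinant APH(3')-IIb, affinity-purified on a neomycin B column. ATP consumption followed by pyruvate kinase/lactate dehydrogenase coupling as NADH decrease at 340 nm. Buffer: 50 mM Tris-HCl pH 7.5, 40 mM KCl, 10 mM MgCl2, 1 mM ATP, 2.5 mM PEP. Neamine substrate 1–100 µM, inhibitor 0–1000 µM. 5 min preincubation at 37 °C, started with enzyme. Ki by nonlinear regression.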

Pseudomonas aeruginosa [7] = test: Antimicrobial activity against Pseudomonas aeruginosa 584/5 isolate by double-microdilution method; format: functional
Escherichia coli [8] = test: Antimicrobial activity against Escherichia coli ATCC 25922 by double-microdilution method; format: functional
Escherichia coli [9] = test: Antimicrobial activity against Escherichia coli XL1 expressing APH(3')-1a by double-microdilution method; format: functional
Escherichia coli [10] = test: Inhibition of translation in Escherichia coli S30 extract by coupled transcription/translation assay; format: functional
How it was run: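 E. coli S30 extract for circular DNA with pBES-Tluc plasmid, coupled transcription/translation. 25 µL reactions with varied aminoglycoside concentrations, 60 min at 37 °C, then 5 min on ice. Diluted into Tris-phosphate 25 mM pH 7.8 buffer with DTT, CDTA, glycerol, Triton X-100 and BSA. Luciferase luminescence read at once; IC50 fitted from concentration-response curves of at least two independent experiments.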

Pseudomonas aeruginosa [11] = test: Antimicrobial activity against Pseudomonas aeruginosa ATCC 27853 by double-microdilution method; format: functional

Row | SMILES | MIC (Escherichia coli [1]) | LD50 at 96 h [2] | Km (Pseudomonas aeruginosa [3]) | kcat (Pseudomonas aeruginosa [3]) | MIC (Pseudomonas aeruginosa [4]) | MIC [5] | MIC (Bacillus subtilis) | Ki [6] | MIC (Pseudomonas aeruginosa [7]) | MIC (Escherichia coli [8]) | MIC (Escherichia coli [9]) | IC50 (Escherichia coli [10]) | MIC (Pseudomonas aeruginosa [11])
1 | NC[C@H]1O[C@H](O[C@H]2[C@H](O)[C@@H](O)[C@H](N)C[C@@H]2N)[C@H](N)[C@@H](O)[C@@H]1O [NEAMINE] | 96 µg/mL (≈ 298 µM) | 161 mg/kg | 10.3 µM | 1.7 s⁻¹ |  |  |  |  |  |  |  |  | 
2 | CNC1C(O)C(OC2C(N)CC(N)C(OC3OC(CN)CCC3N)C2O)OCC1(C)O (stereo not drawn) [GENTAMICIN C1A] |  |  |  |  | 384 µg/mL (≈ 854 µM) | 6 µg/mL (≈ 13.3 µM) | 6 µg/mL (≈ 13.3 µM) |  |  |  |  |  | 
3 | NC[C@@H]1CC[C@@H](N)[C@@H](O[C@H]2[C@H](O)[C@@H](O)[C@H](N)C[C@@H]2N)O1 [GENTAMINE C1A] | 192 µg/mL (≈ 661 µM) | 103 mg/kg |  |  |  |  |  | 650 µM |  |  |  |  | 
4 | CN[C@@H]1[C@@H](O)[C@@H](O[C@@H]2[C@@H](O)[C@H](O[C@H]3O[C@H](CN)[C@H]4OCO[C@@H]4[C@H]3N)[C@@H](N)C[C@H]2N)OC[C@]1(C)O | 48 µg/mL (≈ 97.3 µM) | 226 mg/kg |  |  | 48 µg/mL (≈ 97.3 µM) | 24 µg/mL (≈ 48.6 µM) | 12 µg/mL (≈ 24.3 µM) |  | 24 µg/mL (≈ 48.6 µM) | 48 µg/mL (≈ 97.3 µM) | 12 µg/mL (≈ 24.3 µM) | 0.038 µM | 24 µg/mL (≈ 48.6 µM)
5 | NC[C@H]1O[C@H](O[C@H]2[C@H](O)[C@@H](O)[C@H](N)C[C@@H]2N)[C@H](N)[C@H]2OCO[C@@H]21 | > 384 µg/mL | 303 mg/kg |  |  |  |  |  | 642 µM |  |  |  |  | 
